One compound from ChEMBL document CHEMBL4680165, “β-Lactams with antiproliferative and antiapoptotic activity in breast and chemoresistant colon cancer cells” (Eur J Med Chem, 2020) can be followed below.

Experiment [1] deals with MCF7. Description: Antiproliferative activity against human MCF7 cells assessed as reduction in cell viability after 72 hrs by alamar blue assay. Format: functional, cell-based. As to conditions: MCF7, 72 h. The gist of the method: (§1)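 Cells seeded at 5 x 10^3/well (MCF-7) or 1 x 10^4/well (HT-29, HEK-293T) and treated after 24 h with serial dilutions (0.001-100 µM) in 1% v/v ethanol vehicle. Alamar Blue 10% v/v added at 72 h, then 3-5 h at 37 °C in the dark; fluorescence ex 530/em 590 nm. Viability relative to vehicle; IC50 from dose-response curves; mean of three experiments in triplicate.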

The nature of experiment [2]: Selectivity index, ratio of IC50 for human MCF7 cells to IC50 for human HT-29 cells assessed as reduction in cell viability after 72 hrs by alamar blue assay. Format: functional. For orientation: Alamar Blue is a resazurin reagent that responds to reducing activity.
Experiment [3] concerns HT-29. Description: Induction of apoptosis in human HT29 cells assessed as cell apoptosis at 1 uM after 48 hrs by Annexin V-FITC and propidium iodide staining based flow cytometry. Format: functional. In short, it runs like this: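 HT-29 cells were treated at 1 µM for 24, 48 and 72 h against an untreated control. Cells were stained with Annexin V in binding buffer (HEPES pH 7.4, NaCl, CaCl2) for 30 min on ice in the dark, washed, resuspended in PI-containing buffer and read at once by flow cytometry. Quadrants: early apoptotic, late apoptotic, necrotic (Annexin V−/PI+).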
A general note: A flow cytometer gives signals particle by particle.

Experiment [4] relates to MCF7. Nature of the experiment: Induction of apoptosis in human MCF7 cells assessed as downregulation of Bcl-2 expression level measured after 72 hrs by Western blot analysis. Format: functional, cell-based. To be noted: dose 0.05-0.5 µM. In short, it runs like this:
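MCF-7 cells (1 × 10^5 per flask) were treated at 0.05, 0.1 and 0.5 µM for 48 and 72 h; vehicle was 0.1% v/v ethanol. Lysis was in RIPA buffer with protease and phosphatase inhibitors. Equal protein (BCA) was run on 12% SDS-PAGE and blotted for Mcl-1, Bcl-2 and survivin, with GAPDH as loading control and ECL detection. Three independent experiments.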
In general terms: A western blot detects proteins with antibodies after separation by electrophoresis.

Experiment [5] relates to MCF7. Description: Induction of apoptosis in human MCF7 cells assessed as early apoptotic cells after 48 hrs by Annexin V-FITC and propidium iodide staining based flow cytometry. As to conditions: dose 10-1000 nM. Format: functional, cell-based. In short, it runs like this:
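MCF-7 cells were seeded at 1 × 10^5 cells/mL and treated for 48 h at 0.01, 0.1 and 1 µM; vehicle was 0.1% v/v ethanol. Annexin V staining was done on ice in the dark for 30 min in HEPES/NaCl/CaCl2 binding buffer, followed by PI. Flow cytometry scored early apoptotic (Annexin V+/PI−) and late apoptotic (Annexin V+/PI+) cells; total apoptotic is Annexin V-positive cells.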

The test system of experiment [6] is HT-29. Description: Antiproliferative activity against human HT-29 cells assessed as reduction in cell viability after 72 hrs by alamar blue assay. Format: functional, cell-based. To be noted: HT-29, 72 h. In short, it runs like this:
as §1

What is called IC50 is the concentration at which inhibition is half-maximal.

Take `COc1ccc([C@H]2[C@H](O)C(=O)N2c2cc(OC)c(OC)c(OC)c2)cc1F`: the IC50 stood at 22 nM in the experiment with MCF7 [1] and 3 nM in the experiment on HT-29 [6]. The “Ratio IC50” value in experiment [2] is given as 7.33. For the same compound, the results for the Activity in the experiment on HT-29 [3], in the experiment with MCF7 [4] and in the experiment with MCF7 [5] were 25%, “Dose-dependent effect” and “Dose-dependent effect”, respectively.
